Data as given in ChEMBL document CHEMBL1140345, “Conformational constraint in oxazolidinone antibacterials. Synthesis and structure-activity studies of (azabicyclo[3.1.0]hexylphenyl)oxazolidinones” (2005).
Values after ≈ are worked out from the molar mass of the structure shown.

Assays:
Escherichia coli [1] = test: Minimum inhibitory concentration against Escherichia coli UC6674; type: functional
How it was run: (§1)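 Broth microdilution MIC following the NCCLS M7-A4 approved standard for dilution susceptibility testing of aerobically growing bacteria. The method is taken as accurate to within one dilution.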

Enterococcus faecalis [2] = test: Minimum inhibitory concentration against Enterococcus faecalis UC9217; type: functional; how it was run: as §1
Staphylococcus aureus [3] = test: Minimum inhibitory concentration against methicillin, ciprofloxacin, rifampin, imipenem-resistant Staphylococcus aureus UC12673; type: functional
How it was run: (§2)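 MIC determined by standard broth microdilution following the NCCLS M7-A4 approved standard for dilution susceptibility testing of aerobically growing bacteria.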

Staphylococcus aureus [4] = test: Minimum inhibitory concentration against methicillin-susceptible Staphylococcus aureus UC9213; type: functional; how it was run: as §2
Streptococcus pneumoniae [5] = test: Minimum inhibitory concentration against penicillin-susceptible Streptococcus pneumoniae UC9912; type: functional; how it was run: as §1
Haemophilus influenzae [6] = test: Minimum inhibitory concentration against ampicillin-reisitant Haemophilus influenzae UC30063; type: functional; how it was run: as §1
[7] = tested on: Staphylococcus epidermidis; test: Minimum inhibitory concentration against methicillin-resistant Staphylococcus epidermidis UC12084
Enterococcus faecalis [8] = test: Minimum inhibitory concentration against Enterococcus faecalis UC9217; Range is from 2-4 ug/mL; type: functional; how it was run: as §1
[9] = tested on: Staphylococcus epidermidis; test: Minimum inhibitory concentration against methicillin-resistant Staphylococcus epidermidis UC12084; Range is from 1-2 ug/mL
Streptococcus pneumoniae [10] = test: Minimum inhibitory concentration against penicillin-susceptible Streptococcus pneumoniae UC9912; Range is from 0.5-1 ug/mL; type: functional; how it was run: as §1
Haemophilus influenzae [11] = test: Minimum inhibitory concentration against ampicillin-reisitant Haemophilus influenzae UC30063; Range is from 8-16 ug/mL; type: functional; how it was run: as §1
Haemophilus influenzae [12] = test: Minimum inhibitory concentration against ampicillin-reisitant Haemophilus influenzae UC30063; Range is 8-16 ug/mL; type: functional; how it was run: as §2
Staphylococcus aureus [13] = test: Minimum inhibitory concentration against methicillin-susceptible Staphylococcus aureus UC9213; Range is 2-4 ug/mL; type: functional; how it was run: as §2
[14] = tested on: Staphylococcus epidermidis; test: Minimum inhibitory concentration against methicillin-resistant Staphylococcus epidermidis UC12084; Range is 0.5-1 ug/mL
Staphylococcus aureus [15] = test: Minimum inhibitory concentration against methicillin, ciprofloxacin, rifampin, imipenem-resistant Staphylococcus aureus UC12673; Range is 2-4 ug/mL; type: functional; how it was run: as §2
Escherichia coli [16] = test: Minimum inhibitory concentration against Escherichia coli UC6674; Range is 16-32 ug/mL; type: functional; how it was run: as §1
Enterococcus faecalis [17] = test: Minimum inhibitory concentration against Enterococcus faecalis UC9217; Range is 1-2 ug/mL; type: functional; how it was run: as §1
[18] = tested on: Staphylococcus epidermidis; test: Minimum inhibitory concentration against methicillin-resistant Staphylococcus epidermidis UC12084; Range is 0.5-1 ug/mL; remark: listed apart in the source
Moraxella catarrhalis = test: Minimum inhibitory concentration Moraxella catarrhalis; type: functional; how it was run: as §1
[19] = Streptococcus pneumoniae, read-out: MIC
[20] = Haemophilus influenzae, read-out: MIC

Structure (SMILES): CC(=O)NC[C@H]1CN(c2cc(F)c(N3C[C@@H]4[C@H](C3)[C@H]4NS(C)(=O)=O)c(F)c2)C(=O)O1
- MIC (Escherichia coli [1]): > 64 µg/mL
- MIC (Enterococcus faecalis [2]): 2 µg/mL (≈ 4.5 µM)
- MIC (Staphylococcus aureus [3]): 4 µg/mL (≈ 9 µM)
- MIC (Staphylococcus aureus [4]): 4 µg/mL (≈ 9 µM)
- MIC (Streptococcus pneumoniae [5]; [19]): 1 µg/mL (≈ 2.25 µM)
- MIC (Haemophilus influenzae [6]; [20]): 32 µg/mL (≈ 72 µM)
- MIC [7]: 1 µg/mL (≈ 2.25 µM)

Structure (SMILES): CC(=O)NC[C@H]1CN(c2cc(F)c(N3C[C@@H]4[C@H](C3)[C@H]4NC(=O)CO)c(F)c2)C(=O)O1
- MIC (Escherichia coli [1]): > 64 µg/mL
- MIC (Enterococcus faecalis [2]): 8 µg/mL (≈ 18.8 µM)
- MIC (Staphylococcus aureus [3]): 16 µg/mL (≈ 37.7 µM)
- MIC (Staphylococcus aureus [4]): 16 µg/mL (≈ 37.7 µM)
- MIC (Streptococcus pneumoniae [5]; [19]): 2 µg/mL (≈ 4.71 µM)
- MIC (Haemophilus influenzae [6]; [20]): 64 µg/mL (≈ 151 µM)
- MIC [7]: 4 µg/mL (≈ 9.42 µM)

Structure (SMILES): CC(=O)NC[C@H]1CN(c2ccc(N3C[C@@H]4[C@H](C3)[C@H]4C(=O)O)c(F)c2)C(=O)O1
- MIC (Escherichia coli [1]): > 64 µg/mL
- MIC (Enterococcus faecalis [2]): 4 µg/mL (≈ 10.6 µM)
- MIC (Staphylococcus aureus [3]): 4 µg/mL (≈ 10.6 µM)
- MIC (Staphylococcus aureus [4]): 8 µg/mL (≈ 21.2 µM)
- MIC (Streptococcus pneumoniae [5]; [19]): 4 µg/mL (≈ 10.6 µM)
- MIC (Haemophilus influenzae [6]; [20]): 16 µg/mL (≈ 42.4 µM)
- MIC [7]: 2 µg/mL (≈ 5.3 µM)

Structure (SMILES): CC(=O)NC[C@H]1CN(c2cc(F)c(N3C[C@@H]4[C@H](C3)[C@H]4C(N)=O)c(F)c2)C(=O)O1
- MIC (Escherichia coli [1]): > 64 µg/mL
- MIC (Enterococcus faecalis [2]): 2 µg/mL (≈ 5.07 µM)
- MIC (Staphylococcus aureus [3]): 4 µg/mL (≈ 10.1 µM)
- MIC (Staphylococcus aureus [4]): 4 µg/mL (≈ 10.1 µM)
- MIC (Streptococcus pneumoniae [5]; [19]): 1 µg/mL (≈ 2.54 µM)
- MIC (Haemophilus influenzae [6]; [20]): 32 µg/mL (≈ 81.1 µM)
- MIC [7]: 2 µg/mL (≈ 5.07 µM)

Structure (SMILES): CC(=O)NC[C@H]1CN(c2cc(F)c(N3C[C@@H]4[C@H](C3)[C@H]4NC(C)=O)c(F)c2)C(=O)O1
- MIC (Escherichia coli [1]): > 64 µg/mL
- MIC (Staphylococcus aureus [3]): 4 µg/mL (≈ 9.79 µM)
- MIC (Enterococcus faecalis [8]): 4 µg/mL (≈ 9.79 µM)
- MIC (Staphylococcus aureus [4]): 4 µg/mL (≈ 9.79 µM)
- MIC (Streptococcus pneumoniae [5]; [19]): 1 µg/mL (≈ 2.45 µM)
- MIC (Haemophilus influenzae [6]; [20]): 64 µg/mL (≈ 157 µM)
- MIC [9]: 2 µg/mL (≈ 4.9 µM)

Structure (SMILES): CC(=O)NC[C@H]1CN(c2ccc(N3C[C@H]4C[C@H]4C3)c(F)c2)C(=O)O1
- MIC (Escherichia coli [1]): > 64 µg/mL
- MIC (Enterococcus faecalis [2]): 2 µg/mL (≈ 6 µM)
- MIC (Staphylococcus aureus [3]): 2 µg/mL (≈ 6 µM)
- MIC (Staphylococcus aureus [4]): 2 µg/mL (≈ 6 µM)
- MIC (Streptococcus pneumoniae [5]; [19]): 1 µg/mL (≈ 3 µM)
- MIC (Haemophilus influenzae [6]; [20]): 32 µg/mL (≈ 96 µM)
- MIC [7]: 1 µg/mL (≈ 3 µM)

Structure (SMILES): CCC(=O)NC[C@H]1CN(c2cc(F)c(N3C[C@@H]4[C@@H](N)[C@@H]4C3)c(F)c2)C(=O)O1
- MIC (Streptococcus pneumoniae [10]): 1 µg/mL (≈ 2.63 µM)
- MIC (Staphylococcus aureus [3]): 4 µg/mL (≈ 10.5 µM)
- MIC (Enterococcus faecalis [8]): 4 µg/mL (≈ 10.5 µM)
- MIC (Staphylococcus aureus [4]): 4 µg/mL (≈ 10.5 µM)
- MIC (Haemophilus influenzae [11]): 16 µg/mL (≈ 42.1 µM)
- MIC [9]: 2 µg/mL (≈ 5.26 µM)

Structure (SMILES): CC(=O)NC[C@H]1CN(c2cc(F)c(N3C[C@H]4C[C@H]4C3)c(F)c2)C(=O)O1
- MIC (Escherichia coli [1]): > 64 µg/mL
- MIC (Enterococcus faecalis [2]): 2 µg/mL (≈ 5.69 µM)
- MIC (Staphylococcus aureus [3]): 2 µg/mL (≈ 5.69 µM)
- MIC (Staphylococcus aureus [4]): 2 µg/mL (≈ 5.69 µM)
- MIC (Streptococcus pneumoniae [5]; [19]): 0.5 µg/mL (≈ 1.42 µM)
- MIC (Haemophilus influenzae [6]; [20]): 64 µg/mL (≈ 182 µM)
- MIC [7]: 1 µg/mL (≈ 2.85 µM)

Structure (SMILES): O=C(NC[C@H]1CN(c2cc(F)c(N3C[C@@H]4[C@H](C3)[C@H]4C(=O)O)c(F)c2)C(=O)O1)C(F)F
- MIC (Enterococcus faecalis [2]): 0.5 µg/mL (≈ 1.16 µM)
- MIC (Staphylococcus aureus [3]): 0.5 µg/mL (≈ 1.16 µM)
- MIC (Staphylococcus aureus [4]): 1 µg/mL (≈ 2.32 µM)
- MIC (Streptococcus pneumoniae [5]; [19]): 1 µg/mL (≈ 2.32 µM)
- MIC (Haemophilus influenzae [6]; [20]): 4 µg/mL (≈ 9.27 µM)
- MIC [7]: 0.5 µg/mL (≈ 1.16 µM)

Structure (SMILES): CC(=O)NC[C@H]1CN(c2cc(F)c(N3C[C@@H]4[C@H](C3)[C@H]4C(=O)Nc3ccc4c(c3)OCO4)c(F)c2)C(=O)O1
- MIC (Enterococcus faecalis [2]): 1 µg/mL (≈ 1.94 µM)
- MIC (Staphylococcus aureus [3]): 1 µg/mL (≈ 1.94 µM)
- MIC (Staphylococcus aureus [4]): 1 µg/mL (≈ 1.94 µM)
- MIC (Streptococcus pneumoniae [5]; [19]): 0.5 µg/mL (≈ 0.972 µM)
- MIC (Haemophilus influenzae [6]; [20]): > 64 µg/mL
- MIC [7]: 0.5 µg/mL (≈ 0.972 µM)

Structure (SMILES): CC(=O)NC[C@H]1CN(c2cc(F)c(N3C[C@@H]4[C@H](C3)[C@H]4NC(=O)Nc3ccccc3)c(F)c2)C(=O)O1
- MIC (Escherichia coli [1]): > 64 µg/mL
- MIC (Enterococcus faecalis [2]): 2 µg/mL (≈ 4.12 µM)
- MIC (Staphylococcus aureus [3]): 4 µg/mL (≈ 8.24 µM)
- MIC (Staphylococcus aureus [4]): 8 µg/mL (≈ 16.5 µM)
- MIC (Streptococcus pneumoniae [5]; [19]): 1 µg/mL (≈ 2.06 µM)
- MIC (Haemophilus influenzae [6]; [20]): > 64 µg/mL
- MIC [7]: 2 µg/mL (≈ 4.12 µM)

Structure (SMILES): CC(=O)NC[C@H]1CN(c2ccc(N3C[C@@H]4[C@@H](N)[C@@H]4C3)c(F)c2)C(=O)O1
- MIC (Escherichia coli [1]): 32 µg/mL (≈ 91.9 µM)
- MIC (Enterococcus faecalis [2]): 4 µg/mL (≈ 11.5 µM)
- MIC (Staphylococcus aureus [3]): 4 µg/mL (≈ 11.5 µM)
- MIC (Streptococcus pneumoniae [5]; [19]): 1 µg/mL (≈ 2.87 µM)
- MIC (Haemophilus influenzae [12]): 16 µg/mL (≈ 45.9 µM)
- MIC (Staphylococcus aureus [13]): 4 µg/mL (≈ 11.5 µM)
- MIC [14]: 1 µg/mL (≈ 2.87 µM)

Structure (SMILES): CC(=O)NC[C@H]1CN(c2cc(F)c(N3C[C@@H]4[C@@H](N)[C@@H]4C3)c(F)c2)C(=O)O1 (stereo in doubt)
- MIC (Escherichia coli [1]): > 64 µg/mL
- MIC (Enterococcus faecalis [2]): 4 µg/mL (≈ 10.9 µM)
- MIC (Staphylococcus aureus [3]): 4 µg/mL (≈ 10.9 µM)
- MIC (Staphylococcus aureus [4]): 8 µg/mL (≈ 21.8 µM)
- MIC (Streptococcus pneumoniae [5]): 1 µg/mL (≈ 2.73 µM)
- MIC (Haemophilus influenzae [6]): 32 µg/mL (≈ 87.3 µM)
- MIC [7]: 1 µg/mL (≈ 2.73 µM)

Structure (SMILES): CC(=O)NC[C@H]1CN(c2cc(F)c(N3C[C@@H]4[C@@H](N)[C@@H]4C3)c(F)c2)C(=O)O1 (stereo in doubt; 18b)
- MIC (Staphylococcus aureus [15]): 4 µg/mL (≈ 10.9 µM)
- MIC (Escherichia coli [16]): 32 µg/mL (≈ 87.3 µM)
- MIC (Streptococcus pneumoniae [5]; [19]): 0.5 µg/mL (≈ 1.36 µM)
- MIC (Haemophilus influenzae [6]): 8 µg/mL (≈ 21.8 µM)
- MIC (Enterococcus faecalis [17]): 2 µg/mL (≈ 5.46 µM)
- MIC (Staphylococcus aureus [13]): 4 µg/mL (≈ 10.9 µM)
- MIC [18]: 1 µg/mL (≈ 2.73 µM)

Structure (SMILES): CC(=O)NC[C@H]1CN(c2ccc(N3CCOCC3)c(F)c2)C(=O)O1 [LINEZOLID]
- MIC (Moraxella catarrhalis): 4 µg/mL (≈ 11.9 µM)
- MIC (Escherichia coli [1]): > 64 µg/mL
- MIC (Haemophilus influenzae [12]): 16 µg/mL (≈ 47.4 µM)
- MIC [7]: 1 µg/mL (≈ 2.96 µM)
